The test system of series [1] is Mycobacterium tuberculosis. Put plainly: Antitubercular activity against Mycobacterium tuberculosis H37Rv expressing GFP assessed as growth inhibition at 1 ug/ml measured after 7 days by fluorescence analysis relative to control. Format: functional. The conditions noted are these: 168 h, read-out: GI. A digest of the protocol:
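GFP-expressing H37Rv cultured in 7H9 with 10% OADC, 0.05% Tween 80 and 0.2% glycerol, sealed under an air-permeable membrane. Growth was read as fluorescence (excitation 485 nm, emission 528 nm) after seven days, in triplicate. Fluorescence tracks bacterial growth.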

The target in series [2] is ATP-dependent translocase ABCB1 (Homo sapiens, UniProt P08183). Put plainly: Inhibition of human ABCB1 expressed in mouse T-lymphoma cells assessed as rhodamine-123 accumulation by measuring fluorescence activity ratio at 1 uM by flow cytometry relative to control. Format: cell-based. (In general: A flow cytometer gives signals particle by particle.)
Series [3] concerns the target T1, Multidrug efflux ATP-binding/permease protein Rv0194 (Mycobacterium tuberculosis (strain ATCC 25618 / H37Rv)) (UniProt O53645).
T1 sequence (whole entry): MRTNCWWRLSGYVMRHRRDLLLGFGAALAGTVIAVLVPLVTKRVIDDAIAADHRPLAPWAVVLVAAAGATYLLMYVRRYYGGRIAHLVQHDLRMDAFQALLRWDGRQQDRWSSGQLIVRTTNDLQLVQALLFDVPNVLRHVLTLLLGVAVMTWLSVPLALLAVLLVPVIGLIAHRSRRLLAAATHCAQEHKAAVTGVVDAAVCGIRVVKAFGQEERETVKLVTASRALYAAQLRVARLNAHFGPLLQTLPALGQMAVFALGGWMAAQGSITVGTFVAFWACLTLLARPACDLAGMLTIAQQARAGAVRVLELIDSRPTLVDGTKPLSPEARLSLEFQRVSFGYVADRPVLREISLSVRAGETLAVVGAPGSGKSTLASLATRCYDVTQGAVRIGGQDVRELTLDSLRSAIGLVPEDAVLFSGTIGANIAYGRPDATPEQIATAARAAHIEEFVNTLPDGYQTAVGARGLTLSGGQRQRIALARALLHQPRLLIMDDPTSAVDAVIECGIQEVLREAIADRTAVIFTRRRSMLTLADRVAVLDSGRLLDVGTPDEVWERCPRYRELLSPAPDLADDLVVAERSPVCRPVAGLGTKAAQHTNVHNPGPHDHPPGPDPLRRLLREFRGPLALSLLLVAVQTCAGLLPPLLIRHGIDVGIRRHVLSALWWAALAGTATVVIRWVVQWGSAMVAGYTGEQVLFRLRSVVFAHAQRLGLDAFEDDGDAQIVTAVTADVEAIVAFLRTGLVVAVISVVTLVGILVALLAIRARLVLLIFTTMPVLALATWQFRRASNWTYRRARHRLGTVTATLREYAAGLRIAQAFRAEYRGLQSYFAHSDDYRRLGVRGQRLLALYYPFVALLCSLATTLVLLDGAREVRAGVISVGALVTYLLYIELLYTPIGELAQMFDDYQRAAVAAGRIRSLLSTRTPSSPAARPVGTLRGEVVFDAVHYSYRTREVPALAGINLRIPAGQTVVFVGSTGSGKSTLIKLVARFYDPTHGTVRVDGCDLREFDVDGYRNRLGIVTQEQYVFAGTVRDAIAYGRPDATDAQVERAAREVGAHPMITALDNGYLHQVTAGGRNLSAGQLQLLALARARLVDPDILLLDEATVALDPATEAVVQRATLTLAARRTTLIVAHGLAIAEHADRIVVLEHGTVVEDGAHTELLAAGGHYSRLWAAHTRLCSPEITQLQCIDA
Put plainly: Inhibition of GFP-fused Mycobacterium tuberculosis H37Rv Rv0194 assessed as potentiation of clofazimine-mediated antitubercular activity by measuring clofazimine growth inhibition at 0.3 ug/ml (reference value: 39%). A digest of the protocol:
(§1)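 The antitubercular drug at set concentrations was tested alone and combined with the test compound held at 0.3 µg/mL. The GFP-expressing H37Rv growth assay was used: 7H9 with 10% OADC, 0.05% Tween 80 and 0.2% glycerol, seven days of culture, fluorescence at 485/528 nm, triplicates.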

The target in series [4] is T1, Multidrug efflux ATP-binding/permease protein Rv0194 (Mycobacterium tuberculosis (strain ATCC 25618 / H37Rv)). Nature of the series: Inhibition of GFP-fused Mycobacterium tuberculosis H37Rv Rv0194 assessed as potentiation of ciprofloxacin-mediated antitubercular activity by measuring ciprofloxacin growth inhibition at 0.3 ug/ml (reference value: 19%). A digest of the protocol:
as §1

The target is the same in series [5]. Nature of the series: Inhibition of GFP-fused Mycobacterium tuberculosis H37Rv Rv0194 assessed as potentiation of ciprofloxacin-mediated antitubercular activity by measuring fold increase in ciprofloxacin growth inhibition at 0.3 ug/ml.

Chain of ATP-dependent translocase ABCB1 (P08183 whole entry): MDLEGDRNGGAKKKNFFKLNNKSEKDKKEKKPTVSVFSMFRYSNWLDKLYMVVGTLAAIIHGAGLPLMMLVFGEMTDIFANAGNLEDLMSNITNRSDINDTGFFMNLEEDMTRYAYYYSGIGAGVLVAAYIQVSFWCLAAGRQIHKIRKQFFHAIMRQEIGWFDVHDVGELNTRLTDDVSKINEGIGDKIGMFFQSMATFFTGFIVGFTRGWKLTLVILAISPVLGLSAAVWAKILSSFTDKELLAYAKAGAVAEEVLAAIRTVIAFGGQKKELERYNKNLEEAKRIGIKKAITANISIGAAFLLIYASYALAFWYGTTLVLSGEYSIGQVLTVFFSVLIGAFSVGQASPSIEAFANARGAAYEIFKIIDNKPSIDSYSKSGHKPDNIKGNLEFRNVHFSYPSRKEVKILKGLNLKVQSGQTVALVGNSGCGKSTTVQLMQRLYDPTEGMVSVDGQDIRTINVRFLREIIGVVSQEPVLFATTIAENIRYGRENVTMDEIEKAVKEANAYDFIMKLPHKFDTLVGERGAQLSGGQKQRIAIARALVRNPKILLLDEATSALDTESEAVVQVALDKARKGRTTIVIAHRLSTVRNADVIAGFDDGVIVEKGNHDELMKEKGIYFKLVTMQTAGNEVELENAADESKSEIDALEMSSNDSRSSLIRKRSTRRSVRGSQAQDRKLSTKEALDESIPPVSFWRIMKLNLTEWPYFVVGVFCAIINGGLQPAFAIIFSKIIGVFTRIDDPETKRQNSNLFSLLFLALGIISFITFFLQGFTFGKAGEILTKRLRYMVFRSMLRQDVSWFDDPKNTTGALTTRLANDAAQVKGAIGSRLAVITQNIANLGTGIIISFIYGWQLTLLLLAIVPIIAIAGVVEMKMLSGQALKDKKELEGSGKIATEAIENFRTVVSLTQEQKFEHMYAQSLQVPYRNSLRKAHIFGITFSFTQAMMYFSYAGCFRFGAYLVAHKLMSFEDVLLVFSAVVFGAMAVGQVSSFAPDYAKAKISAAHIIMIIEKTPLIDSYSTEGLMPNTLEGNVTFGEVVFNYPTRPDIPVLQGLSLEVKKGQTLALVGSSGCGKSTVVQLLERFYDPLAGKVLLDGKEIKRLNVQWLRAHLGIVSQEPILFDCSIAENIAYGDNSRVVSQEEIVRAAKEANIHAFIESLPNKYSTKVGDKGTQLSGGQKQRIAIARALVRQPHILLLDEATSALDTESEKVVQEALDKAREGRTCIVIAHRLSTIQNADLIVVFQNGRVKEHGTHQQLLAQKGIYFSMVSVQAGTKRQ

With `CCOC(=O)C1=CN(c2ccccc2)C=C(C(=O)OCC)C1c1cccc(OC)c1`, in series [1], the inhibition of growth at 1 µg/mL came out at 61%. In addition, in series [2], the Ratio amounted to 1.1.
For the compound `CCOC(=O)C1=CN(c2ccc(OC)cc2)C=C(C(=O)OCC)C1c1ccccc1`, the inhibition of growth at 1 µg/mL in series [1] was 60%. Also, the Ratio in series [2] is 3.9.
The corresponding values for `CCOC(=O)C1=CN(c2ccccc2)C=C(C(=O)OCC)C1c1ccccc1` are 57% and 4.3.
For the compound `CCOC(=O)C1=CN(c2ccc(OC)cc2)C=C(C(=O)OCC)C1c1ccc(OC)cc1`, in series [1], the inhibition of growth at 1 µg/mL was 35%. Besides, the Ratio in series [2] amounted to 1.2.
Regarding `NNC(=O)c1ccncc1` [ISONIAZID], in series [1], the inhibition of growth at 1 µg/mL is 97%.
With `CCOC(=O)C1=CN(c2ccc(OC)cc2)C=C(C(=O)OCC)C1c1cccc(OC)c1`, in series [1], the inhibition of growth at 1 µg/mL was determined as 41%. For the same compound, the Ratio in series [2] was found to be 3.4.
`CCOC(=O)C1=CN(c2ccccc2)C=C(C(=O)OCC)C1c1ccc(OC)c(OC)c1`: the growth inhibition (GI) turned out to be 60% in series [3] and 46% in series [4]. Also, the inhibition of growth at 1 µg/mL in series [1] came out at 30%. For the same compound, the fold change (FC) in series [5] is 2.5. The Ratio in series [2] was 7.3.
As to `CCOC(=O)C1=CN(c2ccc(OC)cc2)C=C(C(=O)OCC)C1c1ccc(OC)c(OC)c1`, in series [1], the inhibition of growth at 1 µg/mL amounted to 60%. Also, the Ratio in series [2] was 5.2.
Regarding `CCOC(=O)C1=CN(c2ccccc2)C=C(C(=O)OCC)C1c1ccc(OC)cc1`, the inhibition of growth at 1 µg/mL in series [1] turned out to be 25%.

For the origin of these results see ChEMBL document CHEMBL3868629, “Discovery of novel N-phenyl 1,4-dihydropyridines with a dual mode of antimycobacterial activity” (Bioorg Med Chem Lett, 2016).
